Reference: ChEMBL document CHEMBL4513216, “Probing the Open Global Health Chemical Diversity Library for Multistage-Active Starting Points for Next-Generation Antimalarials” (ACS Infect Dis, 2020)

Assay: Toxicity liver stage against HepG2, at 10uM
Type: cell-based
Set-up: test concentration 10 uM, cell line HepG2-A16-CD81EGFP
Details: human, HepG2-A16-CD81EGFP cells; read-out: INHIBITION
How it was run: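 Uninfected HepG2-A16-CD81EGFP cells, 3 × 10^3 per well, 1536-well, plated on prespotted compound at 10 μM final, parasite-free screening media added to match infected plates; puromycin 10 μM positive, DMSO 0.5% negative; run in parallel with 48 h PbLuc assay at 37 °C, 5% CO2; viability by CellTiter-Glo luminescence, normalized to controls.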

Compound | cytotoxicity at 10 µM [%]
COc1ccc(CN2CCOC[C@H](OCCC(C)C)C2)cc1 | -4.04
CC(C)(C)CN[C@@H]1CO[C@H](CNC(=O)c2cccs2)[C@H]1O | -4.23
COCCCNC(=O)N1CCN(C(=O)c2nsc3ccccc23)CC1 | 12
O=S(=O)(c1cccnc1)N1CCN(CC(O)c2cccs2)CC1 (configuration not stated) | -4.21
O=C(C1CCC2(CCN(c3ncccn3)CC2)CO1)N1CCCC1 (configuration not stated) | 5.59
COC[C@@H]1CC[C@H]2[C@H](CCN2S(=O)(=O)Cc2ccccc2)O1 | 7.43
N#Cc1ccc(OC[C@]23COC[C@H]2CN(c2ncccn2)C3)nc1 | -1.84
CC(C)NC(=O)N1CCC2(COCc3cnc(-c4ccccc4)nc32)C1 (configuration not stated) | -0.311
O=C(c1cnc2ccc(F)cc2c1NCc1ccco1)N1CCCCC1 | 9.34
COc1ccc(-n2nc(C(C)=O)c(C(C)=O)c2C)cc1Cl | -0.145
Cc1cs/c(=N\C(=O)Cn2nc(N3CCOCC3)ccc2=O)[nH]1 | -5.07
CNC(=O)Cc1n[nH]c(-c2cncc(Br)c2)n1 | -4.97
O=C(Cn1cc(I)cn1)N1CCCCCC1 | 8.9
Cc1ccc(-c2cc(N)c(=O)n(C(C)C(N)=O)n2)o1 (configuration not stated) | -1.89
Cn1cc(CN2CCC(c3cc(COc4ccc(Cl)cc4)[nH]n3)C2)cn1 (configuration not stated) | 0.0085
CCN(CC)CCCNCc1cc2cc(C)ccc2[nH]c1=O | -1.55
Cc1noc(C)c1CCC(=O)NCC1(O)CCN(c2ccccn2)C1 (configuration not stated) | 2.12
CC(=O)N1CCOC(c2cncc(CCC(=O)N(C)C)n2)C1 (configuration not stated) | -0.197
CNC(=O)c1cnn2c(C3CCCN3C)ccnc12 (configuration not stated) | 3.74
Cc1nc(C(=O)NCc2ccccn2)cc(C2CCCN2)n1 (configuration not stated) | 6.83
Cc1nc2ccc(C(=O)N3CCC(COc4ccccn4)CC3)cc2[nH]1 | -8.09
Cc1cc(O)nc(C2CN(CCC(F)(F)F)CCO2)n1 (configuration not stated) | -27.4
CCNC(=O)C1(CC2CC(c3ccccc3OC)=NO2)CCOCC1 (configuration not stated) | -26.8

Compound | cytotoxicity at 10 µM [%]
Cc1ccc2c(c1)C(=O)NCC1(CCN(Cc3ccccc3)CC1)O2 | -26.9
O=S(=O)(Nc1ccc(N2CCOCC2)cc1)c1cccc(F)c1 | 12
Cn1cc(C(=O)N2CCN(c3ccc(F)cc3)CC2)ccc1=O | 1.37
CN(c1cccnc1N1CCCC1)S(=O)(=O)c1cccnc1 | 0.981
Cc1cnn(-c2ccc(S(=O)(=O)N(C)CC(C)(CO)CO)cc2F)c1 | 12.5
O=C(NCC(F)(F)F)c1ccncc1 | -19
CC(C#N)CN(C)C(=O)CCNC(=O)OCC(F)(F)F (configuration not stated) | 3.89
CCOCC(=O)N1CCC(C(O)c2ccc(F)cc2)CC1 (configuration not stated) | -3.83
Cc1[nH]nc2ncc(C(=O)N3CCN(CC(C)(C)O)CC3)cc12 | -0.0414
O=C(CN1CCCS1(=O)=O)Nc1ccc(OC2CCCC2)c(Cl)c1 | -8.87
CCc1ccc(C(=O)N2CCCN(Cc3csc(CC)n3)CC2)o1 | -1.86
CC(NC(=O)NCCCn1ccnc1)c1nncn1C (configuration not stated) | 0.277
Cc1ccc(N(CC(=O)N2CCCCC2)C(=O)C2CCCO2)cc1 (configuration not stated) | 13.9
Cc1cc(Br)ccc1NCC(=O)Nc1cc(C(C)(C)C)no1 | 5.09
O=C(Nc1cnc(C2CC2)nc1)N1CCC(CN2CCCC2)C1 (configuration not stated) | 18.8
CSc1cc2c(cc1NC(=O)NCc1ccco1)OCCO2 | -5.08
Cc1cc2n(n1)CC(CNC1CCN(C(=O)c3ccco3)CC1)CN2 (configuration not stated) | 4
Cc1ccc(-n2nnc(CC(=O)N3CCN(C(C)C)CC3)c2C)cc1 | -3.36
CCc1nccn1C1CCCN(C(=O)c2cnc[nH]2)C1 (configuration not stated) | 2.52
O=C1CC(Cc2ccc(NC(=O)c3cccc(F)c3)cc2)C(=O)N1 (configuration not stated) | -1.39
CC(CO)N1CCN(C(=O)OC(C)(C)C)CC1 (configuration not stated) | -7.85
CC(C)=CCS(=O)(=O)Cc1noc(CC(C)C)n1 | -4.59
Cn1cc(NC(=O)Cc2cccs2)c(=O)n(C)c1=O | 0.393

Compound | cytotoxicity at 10 µM [%]
Cn1cc(S(=O)(=O)NC(=O)C2(c3cccc(Cl)c3)CC2)cn1 | -10
CC(C)c1nc2n(n1)CC(NCC(=O)N(C)Cc1cccs1)CC2 (configuration not stated) | -10.2
c1cncc(CN2CCC(NCCc3ccc4c(c3)CCO4)CC2)c1 | 5.41
CCc1cnccc1C(=O)NC1CCN(C(=O)OC)CC1 | 9.09
CC(C)NC(=O)N(C)C1CCN(c2ccccc2Cl)C1=O (configuration not stated) | -4.56
Brc1cccc(C2(CNCc3cc[nH]c3)CCOCC2)c1 | 8.95
Cc1noc(C)c1CN(C)C(=O)CCn1c(=O)n(C)c2ccccc21 | -6.67
N#Cc1cc(S(N)(=O)=O)ccc1NC1CCc2ccc(F)cc21 (configuration not stated) | 8.08
O=C(CSCc1ccncc1)N(Cc1ccsc1)C1CC1 | -11.2
Cc1cc(C#N)ccc1S(=O)(=O)N1CCN(C)Cc2ccccc21 | 5.34
CC(=O)NCCNC(=O)c1cnc(-c2ccccc2)nc1 | 6.56
OCC1CCCN1c1cc(NCCc2c[nH]c3ccccc23)ncn1 (configuration not stated) | -7.06
CN(C)CCn1c2c(ccc1=O)CCN(Cc1ccncc1)CC2 | 3.97
COCCCNC(=O)c1ccn(-c2ccc3ccccn23)n1 | -0.987
COc1ccccc1OC1CN(C(=O)Cc2c(C)nc3ccccn23)C1 | -2.27
CCN1CCC(CC(=O)NCc2cc(C)nn2C)CC1 | -14.5
CN(C)C(C(=O)N1CCC(CCO)CC1)c1ccccc1F (configuration not stated) | 5.88
O=C(C1CC(=O)N(C2CC2)C1)N1CCC(Oc2ccccc2Cl)CC1 (configuration not stated) | -7.54
COCc1cc(CNC(=O)c2c(O)cccc2O)n[nH]1 | -6.93
C[C@@H]1CN(Cc2cn(C)nc2-c2ccccc2F)C[C@H](C)O1 | -1.43
Cc1cccc(C2CCCN(C(=O)C3CCN(CC(N)=O)CC3)C2)c1 (configuration not stated) | -7.18
COC(=O)[C@H]1C[C@@H](O)CCN1S(=O)(=O)c1c(C)cc(OC)c(C)c1C | -16.2
Cc1nccn1CCC1CCCCN1Cc1cccc(CCN)c1 (configuration not stated) | 0.106

Compound | cytotoxicity at 10 µM [%]
O=C(c1ccccc1)N1CCCC(Nc2ccc(F)cc2)C1 (configuration not stated) | -3.09
CC(NC(=O)Nc1ccccc1CN1CCOCC1)c1nnc(N)s1 (configuration not stated) | 4.84
O=C(NCC(F)(F)F)C(c1cccnc1)N1CCOCC1 (configuration not stated) | 1.51
CN(C)c1nc(-c2ccncc2)nc2c1CCN(C(=O)[C@H](N)CO)C2 | 8.01
Cc1cc(N2CCN(C(=O)CCc3scnc3C)CC2)nc(N)n1 | -49.2
Cc1ccc(-c2nc3c([nH]2)CCNC3C(=O)O)c2cccnc12 (configuration not stated) | 5
Cc1cc(NCCNS(C)(=O)=O)nc2cc3c(cc12)CCC3 | 2.9
Cc1oc(-c2cc(F)cc(F)c2)nc1CN1C[C@@H](C)NC[C@@H]1C | -1.66
CCNC(=O)[C@@H]1C[C@H](N)CN1C(=O)CCc1ccccc1Cl | 4.79
Cc1ccc2[nH]c(=O)cc(C(=O)NCCCn3nccc3C3CC3)c2c1 | -4.35
COCCN(Cc1nccs1)C(=O)c1c(C)cc(C)[nH]c1=O | 0.0773
CCc1ncc2c(n1)CN(C(=O)COC)C2 | -19.4
CNc1nc(C(=O)N2CCCC(c3nccn3CC3CCC3)C2)cs1 (configuration not stated) | -16.7
CCc1cnc(CN(C(C)=O)C2CCN(Cc3nccn3C)C2)o1 (configuration not stated) | -8.13
CCc1nc(CN2CCOC(Cn3cncn3)C2)no1 (configuration not stated) | -5.71
COCCN(Cc1nc2c(cnn2C)c(=O)[nH]1)C(C)COC (configuration not stated) | -4.6
CCN(CC)C(=O)Cn1ccc2cc(NC(=O)COC)ccc21 | -7.89
CCc1noc(CN2CCN(C(=O)N(CC)CC)CC2)n1 | -1.67
CCOc1ccnc(N2CCCN(C(=O)c3cc[nH]c3C)CC2)n1 | 0.893
CCc1n[nH]c(C2CN(C(=O)c3cc4c(s3)CCC4)CCO2)n1 (configuration not stated) | -4.98
Cc1cc(CN2CCN(C(=O)NCc3ccoc3)CC2)no1 | -22.5
Cc1noc(C)c1CN1CCOC(CNc2cccnn2)C1 (configuration not stated) | -19
CCN1CCN(c2ccc(CNC(=O)Cc3c(C)noc3C)cn2)CC1 | -12.2

Compound | cytotoxicity at 10 µM [%]
Cc1cc(NC(=O)CN2CCCC2c2noc(C(C)C)n2)on1 (configuration not stated) | -6.31
COc1cccc(C(=O)NC(CC(=O)O)c2cccs2)c1OC (configuration not stated) | -8.66
COCCN1CCN(CCCS(=O)(=O)c2ccccc2)CC1C (configuration not stated) | -9.31
Cc1ccc(NC(=O)C2CSCN2C(=O)c2cc[nH]n2)c(C)c1 (configuration not stated) | -6.1
CC(Cn1cccn1)NC(=O)NCCc1ccc(Cl)s1 (configuration not stated) | -3.56
Cn1ncc(C(=O)N2CCCC(n3cccn3)C2)c1C1CC1 (configuration not stated) | 4.98
Cc1cnn(CC2CCCCN2C(=O)Cc2csc(C)n2)c1 (configuration not stated) | 2.26
O=C1NCCCCC1NCc1csc(-c2ccc(F)cc2)n1 (configuration not stated) | -13.5
c1ccc(N2CCC3(COCCN(Cc4cccs4)C3)C2)nc1 (configuration not stated) | 1.85
O=C(c1ccncc1)N1CCCC2(COCCN(c3ccccc3)C2)C1 (configuration not stated) | 2.31
COCCC(=O)N1CCN(CC2CC2)c2nc(C)ccc2C1 | 9.88
CN1CCOCC12CCN(c1nncs1)CC2 | 8.16
Cc1noc([C@]23COC[C@H]2CN(C(C)C)C3)n1 | 1.44
O=C1COC2(CCN(Cc3ccc(F)cc3)CC2)CN1 | -25.7
CC(C)Nc1ccc2nc(C3CCN(C(C)C)CC3)nn2c1 | -20.4
CCN1CCC2(CCC(=O)N2Cc2cccc(C)n2)CC1 | 5.08
CC(C)CN1CCC2(CCN(CC3CC3)CC2)C1=O | 7.37
c1cncc(C[C@H]2[C@H](N3CCOCC3)CCN2Cc2cccs2)c1 | 8.34
CN(C)S(=O)(=O)N1C[C@H]2CC[C@@H](C1)N(Cc1cccc(C#N)c1)C2 | 3.62
O=C(Cn1c(=O)[nH]c2cn(-c3ccccc3)c(=O)n21)NC1CCCCC1 | -0.2
